Assay results from ChEMBL document CHEMBL1157283, “Cytotoxic xenia diterpenoids from the soft coral Xenia umbellata” (2006).
Values after ≈ are worked out from the molar mass of the structure shown.

Experiments:
[1] = test system: HT-29; test: Cytotoxicity against human HT29 cells; type: functional, cell-based
Outline: (§1)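 Human A549 (lung adenocarcinoma) and HT-29 (colon adenocarcinoma) cells were obtained from ATCC. In vitro cytotoxicity was measured on the cultured cells.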

[2] = test system: A549; test: Cytotoxicity against human A549 cells; type: functional, cell-based; outline: as §1
[3] = test system: P388; test: Cytotoxicity against mouse P388 cells; type: functional; settings: read-out: ED50 (the source's name)

SMILES	Activity [1]	Activity [2]	EC50 [3] [µg/mL]
C=C1CC[C@@H]2O[C@@]2(C)CC[C@H]2[C@H]1C(=O)O[C@@]2(/C=C/C1OC1(C)C)COC(C)=O (stereo partly drawn)	Not toxic	Not toxic	–
CC(C)(O)/C=C/C=C1/COC(=O)[C@H]2C3=CC[C@@H](O)[C@@](C)(CC[C@H]12)C3	Not toxic	Not toxic	–
COC(=O)[C@@H]1[C@@H](/C(=C\CC(O)C(C)(C)O)COC(C)=O)CC[C@@]2(C)C[C@]1(O)CC[C@H]2O (stereo partly drawn) [UMBELLACIN I]	Not toxic	Not toxic	3.6 (≈ 8.13 µM)
C=C1CC[C@@H]2O[C@@]2(C)CC[C@H](/C(=C\CC(O)C(C)(C)O)COC(C)=O)[C@H]1C(=O)OC (stereo partly drawn) [UMBELLACIN H]	Not toxic	Not toxic	3.4 (≈ 8.01 µM)
C=C1C[C@@H](O)/C=C(\C)CC[C@@H]2/C(=C\C=C\C(C)(C)O)[C@@H](OC)O[C@H](OC)[C@@H]12	Not toxic	Not toxic	–
C=C1CC[C@@H]2O[C@@]2(C)CC[C@H]2[C@H]1C(=O)O[C@@]2(/C=C/C1OC1(C)C)CO (stereo partly drawn)	Not toxic	Not toxic	–
C=C1CC/C=C(\C)CC[C@H](/C(=C\CC(O)C(C)(C)O)COC(C)=O)[C@H]1C(=O)OC (stereo partly drawn) [UMBELLACIN F]	Not toxic	Not toxic	3.7 (≈ 9.06 µM)
COC(=O)[C@H]1C2=CC[C@@H](O)[C@@](C)(CC[C@@H]1/C(=C\CC(O)C(C)(C)O)COC(C)=O)C2 (stereo partly drawn) [UMBELLACIN E]	Not toxic	Not toxic	3.8 (≈ 8.95 µM)
COC(=O)[C@@H]1[C@@H](/C(=C\CC(O)C(C)(C)O)COC(C)=O)CC[C@]2(C)[C@@H]3CC[C@]12CO3 (stereo partly drawn) [UMBELLACIN D]	Not toxic	Not toxic	4.2 (≈ 9.89 µM)
C=C(C)C(O)C/C=C(/COC(C)=O)[C@H]1CC[C@@]2(C)C[C@](O)(CC[C@H]2O)[C@@H]1C(=O)OC (stereo partly drawn) [UMBELLACIN B]	Not toxic	Not toxic	1.6 (≈ 3.77 µM)
CC(C)(O)/C=C/C=C(/C=O)[C@H]1CC[C@@]2(C)C[C@](O)(CC[C@H]2O)[C@@H]1C=O	Not toxic	Not toxic	–
